By MIC is commonly meant the least concentration at which growth counts as inhibited. High values mean a less susceptible organism, low ones a more susceptible organism.

Common to all, as to format: functional
In test [1] the test system is Pseudomonas aeruginosa. As to the kind of experiment: Antimicrobial activity against multidrug-resistant Pseudomonas aeruginosa Brazil 9 isolate after overnight incubation by broth microdilution method. The procedure, abridged:
(§1)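 Modified broth microdilution in polypropylene 96-well plates with Mueller-Hinton (MH) medium. Bulk-synthesized peptides were serially diluted at 10-fold final strength in 0.01% acetic acid with 0.2% BSA, then added 1:10 to MH. Inoculum came from an overnight culture at a final (2-7) × 10^5 CFU/mL. Plates were incubated overnight at 37 °C. MIC was the lowest concentration with no visible growth.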
A general note: Dilution methods test growth across graded concentrations, often in twofold steps.

In test [2] the test system is Klebsiella pneumoniae. As to the kind of experiment: Antimicrobial activity against extended-spectrum beta-lactamase-resistant Klebsiella pneumoniae 63575 after overnight incubation by broth microdilution method. An outline of the steps:
as §1

Test [3] concerns Escherichia coli. As to the kind of experiment: Antimicrobial activity against extended-spectrum beta-lactamase producing Escherichia coli 64771 after overnight incubation by broth microdilution method. The procedure, abridged: (§2)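 Modified broth microdilution. Peptides are serially diluted in 0.01% acetic acid with 0.2% BSA at 10-fold the final concentration, then added to MH medium in polypropylene plates. Bacteria from an overnight culture are added to a final (2-7) × 10^5 CFU/mL. Plates are incubated overnight at 37 °C. MIC is the lowest concentration with no visible growth.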

Test [4] deals with Pseudomonas aeruginosa. As to the kind of experiment: Antimicrobial activity against Pseudomonas aeruginosa LES400 after overnight incubation by broth microdilution method. An outline of the steps: as §1
The subject of test [5] is Pseudomonas aeruginosa. As to the kind of experiment: Antimicrobial activity against Pseudomonas aeruginosa H1001 expressing luciferase gene assessed as ratio antimicrobial IC50 for drug to Bac2A peptide by luminescence assay. The procedure, abridged:
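Peptides are made by SPOT synthesis on cellulose, cleaved, and the spots placed in plate wells. Overnight P. aeruginosa H1001 (fliC::luxCDABE) is diluted 1:500 in 100 mM Tris-HCl pH 7.3 with 20 mM glucose and added to the wells. After 30 min, serial dilutions (8 rows) are made. Luminescence is read at 4 h. IC50 is taken from a sigmoid fit and expressed relative to Bac2A run in the same series.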

Test [6] deals with Pseudomonas aeruginosa. In words: Antimicrobial activity against Pseudomonas aeruginosa H1030 after overnight incubation by broth microdilution method. The procedure, abridged:
as §1

Test [7] concerns Enterococcus faecalis. In words: Antimicrobial activity against Enterococcus faecalis ATCC 29212 after overnight incubation by broth microdilution method. The procedure, abridged: as §2
Test [8] deals with Pseudomonas aeruginosa. In words: Antimicrobial activity against Pseudomonas aeruginosa H103 after overnight incubation by broth microdilution method. The procedure, abridged: as §2
Test [9] concerns Enterococcus faecium. In words: Antimicrobial activity against vancomycin-resistant Enterococcus faecium t62764(VanB) isolate after overnight incubation by broth microdilution method. An outline of the steps:
as §1

Test [10] has as its system Enterococcus faecalis. In words: Antimicrobial activity against vancomycin-resistant Enterococcus faecalis f43559 (VanB) isolate after overnight incubation by broth microdilution method. The procedure, abridged: as §1
For test [11], the system named is Enterococcus faecalis. In words: Antimicrobial activity against vancomycin-resistant Enterococcus faecalis w6190(VanA) isolate after overnight incubation by broth microdilution method. An outline of the steps: as §1
The subject of test [12] is Klebsiella pneumoniae. In words: Antimicrobial activity against extended-spectrum beta-lactamase-resistant Klebsiella pneumoniae 61962 after overnight incubation by broth microdilution method. The procedure, abridged:
as §1

Test [13] deals with Pseudomonas aeruginosa. As to the kind of experiment: Antimicrobial activity against multidrug-resistant Pseudomonas aeruginosa Brazil 213 isolate after overnight incubation by broth microdilution method. The procedure, abridged:
as §1

The test system of test [14] is Staphylococcus aureus. In words: Antimicrobial activity against methicillin-resistant Staphylococcus aureus C623 after overnight incubation by broth microdilution method. An outline of the steps: as §1
Test [15] concerns Pseudomonas aeruginosa. As to the kind of experiment: Antimicrobial activity against multidrug-resistant Pseudomonas aeruginosa Brazil 198 isolate after overnight incubation by broth microdilution method. An outline of the steps:
as §1

Test [16] relates to Pseudomonas aeruginosa. In words: Antimicrobial activity against Pseudomonas aeruginosa H1027 after overnight incubation by broth microdilution method. The procedure, abridged: as §2
Test [17] deals with Staphylococcus aureus. As to the kind of experiment: Antimicrobial activity against Staphylococcus aureus ATCC 25923 after overnight incubation by broth microdilution method. An outline of the steps:
as §1

Test [18] concerns Stenotrophomonas maltophilia. In words: Antimicrobial activity against Pseudomonas maltophilia ATCC 13637 after overnight incubation by broth microdilution method. An outline of the steps:
as §2

Test [19] concerns Enterococcus faecium. In words: Antimicrobial activity against vancomycin-resistant Enterococcus faecium mic80(VanA) isolate after overnight incubation by broth microdilution method. An outline of the steps:
as §1

Test [20] concerns Enterobacter cloacae. In words: Antimicrobial activity against class C chromosomal beta lactamase expressing Enterobacter cloacae 218R after overnight incubation by broth microdilution method. An outline of the steps: as §2
Test [21] has as its system Escherichia coli. As to the kind of experiment: Antimicrobial activity against extended-spectrum beta-lactamase producing Escherichia coli 63103 after overnight incubation by broth microdilution method. An outline of the steps: as §2

On to H-KWKIFRRWW-OH, for which the MIC in test [1] was 24 µM; in test [2], 97 µM; in test [3] it was 12 µM; in [4], 12 µM; in test [6], 48 µM; in [7], 24 µM. Moreover, the MIC in test [8] was determined as 12 µM; in test [9], 6.1 µM; in test [10], 97 µM; in [11], 97 µM; in [12] it was 194 µM; in [13], 48 µM. Besides, the MIC in test [14] came to 3.1 µM; in test [15] it was 24 µM; in test [16], 3.1 µM; in [17], 3.1 µM; in [18], 1.5 µM; in [19] it was 24 µM. For the same substance, the minimal inhibitory concentration (MIC) in test [20] is 6 µM; in test [21] it was 24 µM. For the same substance, in test [5], the “Ratio IC50” value is 0.16.

Consider H-FRRWWKWFK-OH, for which the minimum inhibitory concentration (MIC) came to 12 µM in [1]; 24 µM in test [2]; 6.1 µM in test [3]; 5.9 µM in test [4]; 24 µM in test [6]; 24 µM in test [7]. The MIC in test [8] worked out at 1.5 µM; in test [9], 6.1 µM; in test [10], 97 µM; in test [11], 195 µM; in test [12], 97 µM; in test [13], 5.9 µM. Moreover, the MIC in test [14] turned out to be 3 µM; in test [15] it was 3 µM; in [16], 1.5 µM; in test [17] it was 1.5 µM; in [18], 0.8 µM; in test [19] it was 6.1 µM. Besides, the MIC came out at 24 µM in test [20] and 12 µM in test [21]. In addition, the “Ratio IC50” value in test [5] is recorded as 0.12.

On to H-AVWKFVKRV-OH, for which the MIC is above 240 µM in test [2]; 120 µM in test [3]; 240 µM in [4]; above 240 µM in [6]; above 240 µM in test [7]; 240 µM in [8]. The MIC in [9] was 120 µM; in [10] it was above 240 µM; in test [11], above 240 µM; in [12], above 240 µM; in test [14] it was 240 µM; in test [15] it was 240 µM. The minimum inhibitory concentration (MIC) in [16] is 120 µM; in [17] it was 240 µM; in test [18], 60 µM; in test [19], 120 µM; in [20], above 240 µM; in test [21], 240 µM. The “Ratio IC50” value in [5] came out at 8.18.

Turning to H-LRWWWIKRI-OH, the MIC in test [1] turned out to be 50 µM; in [2], 50 µM; in test [3], 13 µM; in test [4], 25 µM; in test [6], 25 µM; in [7], 13 µM. Further, the minimum inhibitory concentration (MIC) in test [8] came out at 13 µM; in test [9] it was 1.5 µM; in test [10], 25 µM; in [11] it was 50 µM; in [12] it was 201 µM; in test [13], 50 µM. Also, the MIC was 6.3 µM in test [14]; 25 µM in test [15]; 6.3 µM in test [16]; 6.3 µM in test [17]; 3.2 µM in test [18]; 6.3 µM in [19]. Moreover, the MIC in [20] amounted to 50 µM; in test [21], 25 µM. In addition, in test [5], the “Ratio IC50” value stood at 0.33.

Consider H-RKRLKWWIY-OH, for which the minimal inhibitory concentration (MIC) in test [1] turned out to be 50 µM; in test [2] it was 50 µM; in test [3] it was 6.3 µM; in test [4] it was 50 µM; in [6], 50 µM; in test [7], 50 µM. In addition, the minimum inhibitory concentration (MIC) was 25 µM in [8]; 3.2 µM in [9]; 202 µM in test [10]; above 202 µM in [11]; above 202 µM in [12]; 50 µM in test [13]. The minimum inhibitory concentration (MIC) in [14] is 6.3 µM; in [15], 50 µM; in test [16], 6.3 µM; in [17], 6.3 µM; in test [18], 3.2 µM; in test [19], 13 µM. The MIC in test [20] was determined as 13 µM; in test [21] it was 6.3 µM. In [5], the “Ratio IC50” value was 0.18.

In the case of H-RLARIVVIRVAR-OH, the MIC in test [1] is 192 µM; in [2], 192 µM; in [3], 24 µM; in test [4] it was 95 µM; in [6], 95 µM; in test [7] it was 12 µM. The minimum inhibitory concentration (MIC) came to 48 µM in test [8]; 3 µM in test [9]; 48 µM in test [10]; 48 µM in [11]; 192 µM in [12]; 192 µM in test [13]. For the same substance, the minimal inhibitory concentration (MIC) in test [14] is 24 µM; in [15], 95 µM; in test [16] it was 12 µM; in test [17], 24 µM; in [18], 3 µM; in [19], 12 µM. In addition, the MIC in test [20] and in test [21] was 24 µM each time.

As to H-AIRRWRIRK-OH, the minimum inhibitory concentration (MIC) in test [2] is above 217 µM; in test [3], 108 µM; in [4] it was above 217 µM; in [6], above 217 µM; in test [7], above 217 µM; in [8], above 217 µM. Besides, the MIC in test [9] is 14 µM; in test [10] it was above 217 µM; in [11], above 217 µM; in [12] it was above 217 µM; in test [14], 54 µM; in test [16], 217 µM. Besides, the MIC in test [17] was found to be 54 µM; in test [18] it was 108 µM; in test [19] it was 108 µM; in test [20], 108 µM; in [21], 108 µM. Also, the “Ratio IC50” value in test [5] stood at 4.62.

In the case of H-AWRFKNIRK-OH, the MIC in test [2] was above 223 µM; in test [3], 223 µM; in test [4], above 223 µM; in [6], above 223 µM; in test [7], above 223 µM; in [8], above 223 µM. In addition, the MIC was 223 µM in [9]; above 223 µM in test [10]; above 223 µM in [11]; above 223 µM in test [12]; above 223 µM in test [14]; 111 µM in test [16]. Moreover, the minimal inhibitory concentration (MIC) in [17] is 223 µM; in [18] it was above 223 µM; in test [19], above 223 µM; in test [20], above 223 µM; in test [21], above 223 µM. For the same substance, the “Ratio IC50” value in test [5] was found to be 9.2.

As to H-KRIMKLKMR-OH, the MIC in test [2], in [3], in test [4], in test [6], in test [7] and in [8] was above 226 µM in each case. For the same substance, the minimal inhibitory concentration (MIC) in test [9], in test [10], in test [11], in [12], in [14] and in [16] was above 226 µM throughout. In addition, the MIC in [17], in test [18], in [19], in test [20] and in test [21] was above 226 µM throughout. Besides, the “Ratio IC50” value in test [5] is listed as 6.5.

For H-VVLKIVRRF-OH, the MIC in [2] was above 241 µM; in test [3] it was 241 µM; in [4], above 241 µM; in test [6] it was above 241 µM; in test [7], 241 µM; in [8], above 241 µM. The MIC in test [9] is 60 µM; in [10], above 241 µM; in test [11] it was above 241 µM; in test [12], above 241 µM; in test [14], 241 µM; in [16], 241 µM. Moreover, the MIC in [17] was 241 µM; in test [18] it was 60 µM; in test [19], 241 µM; in test [20], 241 µM; in test [21], above 241 µM. Moreover, the “Ratio IC50” value in test [5] came to 25.

Source of the values: ChEMBL document CHEMBL1153389, “Identification of novel antibacterial peptides by chemoinformatics and machine learning” (2009).
